# Tests used:
# Type in all cases: functional
# [1] = system: SF-295; test: Cytotoxicity against human SF295 cells assessed as cell growth at 10 uM; conditions: read-out: Activity
# Summary of the method: (§1)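 NCI-60 screen: cells grown in RPMI 1640 with 5% FBS and 2 mM L-glutamine, plated at 5000–40,000 cells/well according to doubling time, and preincubated 24 h at 37 °C, 5% CO2. The single 10 µM dose (DMSO stock) was added, then incubated 48 h. Cells were TCA-fixed and stained with 0.4% SRB, read at 515 nm, and growth % calculated against time-zero and control plates.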
# [2] = system: NCI-H460; test: Cytotoxicity against human NCI-H460 cells assessed as cell growth at 100 nM after 48 hrs by sulforhodamine B assay; conditions: NCI-H460, 48 h, read-out: Activity
# [3] = system: Malme-3M; test: Cytotoxicity against human MALME-3M cells assessed as cell growth at 10 uM; conditions: read-out: Activity; summary of the method: as §1
# [4] = system: NCI-H460; test: Cytotoxicity against human NCI-H460 cells assessed as cell growth at 10 uM; conditions: read-out: Activity; summary of the method: as §1
# [5] = system: KM12; test: Cytotoxicity against human KM12 cells assessed as cell growth at 10 uM after 48 hrs by sulforhodamine B assay; conditions: KM12, 48 h, read-out: Activity
# [6] = system: NCI/ADR-RES; test: Cytotoxicity against human NCI/ADR-RES cells assessed as cell growth at 10 uM after 48 hrs by sulforhodamine B assay; conditions: read-out: Activity
# [7] = system: HCT-116; test: Cytotoxicity against human HCT116 cells assessed as cell growth at 1 uM after 48 hrs by sulforhodamine B assay; conditions: HCT-116, 48 h, read-out: Activity
# [8] = system: MOLT-4; test: Cytotoxicity against human MOLT4 cells assessed as cell growth at 100 nM after 48 hrs by sulforhodamine B assay; conditions: MOLT-4, 48 h, read-out: Activity
# [9] = system: UACC-62; test: Cytotoxicity against human UACC62 cells assessed as cell growth at 10 uM after 48 hrs by sulforhodamine B assay; conditions: UACC-62, 48 h, read-out: Activity
# [10] = system: SK-MEL-2; test: Cytotoxicity against human SK-MEL-2 cells assessed as cell growth at 1 uM after 48 hrs by sulforhodamine B assay; conditions: SK-MEL-2, 48 h, read-out: Activity
# [11] = system: MDA-MB-468; test: Growth inhibition of human MDA-MB-468 cells after 48 hrs by sulforhodamine B assay; conditions: MDA-MB-468, 48 h
# Summary of the method: (§2)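 NCI 60-cell screen, five-dose mode. Cells grown in RPMI 1640 with 5% FBS and 2 mM L-glutamine and plated at 5000-40,000 cells/well according to doubling time. After 24 h preincubation, a Tz plate was TCA-fixed. Five concentrations (10-fold or 1/2 log dilutions) were applied for 48 h at 37 °C. SRB staining read at 515 nm. IC50 taken from [(Ti-Tz)/(C-Tz)]×100 = 50.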
# [12] = system: 786-0; test: Growth inhibition of human 786-0 cells after 48 hrs by sulforhodamine B assay; conditions: 786-0, 48 h; for CC50: read-out: LC50 (the source's name)
# Summary of the method: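 NCI five-dose SRB assay in RPMI 1640 with 5% FBS and 2 mM L-glutamine. Cells were preincubated 24 h, then exposed 48 h at 37 °C to five concentrations (10-fold or half-log serial dilutions from DMSO stocks). TCA fixation, SRB staining, and absorbance at 515 nm followed. IC50 was taken where [(Ti−Tz)/(C−Tz)]×100 = 50, with Tz as time-zero cell density.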
# [13] = system: TK-10; test: Cytotoxicity against human TK10 cells assessed as cell growth at 10 uM after 48 hrs by sulforhodamine B assay; conditions: TK-10, 48 h, read-out: Activity
# [14] = system: UACC-257; test: Growth inhibition of human UACC257 cells after 48 hrs by sulforhodamine B assay; conditions: UACC-257, 48 h; for CC50: read-out: LC50 (the source's name); summary of the method: as §2
# [15] = system: UACC-257; test: Cytotoxicity against human UACC257 cells assessed as cell growth at 0.01 uM after 48 hrs by sulforhodamine B assay; conditions: UACC-257, 48 h, read-out: Activity
# [16] = system: CCRF-CEM; test: Cytotoxicity against human CCRF-CEM cells assessed as cell growth at 0.001 uM after 48 hrs by sulforhodamine B assay; conditions: read-out: Activity
# Summary of the method: (§3)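 NCI-60 five-dose screen. Cells were grown in RPMI 1640 with 5% FBS and 2 mM L-glutamine, plated at 5000–40,000 cells/well and preincubated for 24 h. Time-zero plates were TCA-fixed. DMSO-solubilized drug was added at five concentrations (10-fold or ½-log serial dilutions) for 48 h at 37 °C, 5% CO2. Cells were TCA-fixed, stained with 0.4% SRB and read at 515 nm. Percent growth used time-zero, control and test absorbances.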
# [17] = system: A549; test: Cytotoxicity against human A549 cells assessed as cell growth at 0.01 uM after 48 hrs by sulforhodamine B assay; conditions: A549, 48 h, read-out: Activity; summary of the method: as §3
# [18] = system: MDA-MB-435; test: Cytotoxicity against human MDA-MB-435 cells assessed as cell growth at 1 uM after 48 hrs by sulforhodamine B assay; conditions: MDA-MB-435, 48 h, read-out: Activity
# [19] = system: MDA-MB-435; test: Cytotoxicity against human MDA-MB-435 cells assessed as cell growth at 100 nM after 48 hrs by sulforhodamine B assay; conditions: MDA-MB-435, 48 h, read-out: Activity
# [20] = system: OVCAR-8; test: Cytotoxicity against human OVCAR8 cells assessed as cell growth at 0.001 uM after 48 hrs by sulforhodamine B assay; conditions: OVCAR-8, 48 h, read-out: Activity
# [21] = system: IGROV-1; test: Cytotoxicity against human IGROV1 cells assessed as cell growth at 100 nM after 48 hrs by sulforhodamine B assay; conditions: IGROV-1, 48 h, read-out: Activity
# [22] = system: LOX IMVI; test: Cytotoxicity against human LOXIMVI cells assessed as cell growth at 10 uM after 48 hrs by sulforhodamine B assay; conditions: read-out: Activity
# [23] = system: SN12C; test: Growth inhibition of human SN12C cells after 48 hrs by sulforhodamine B assay; summary of the method: as §2
# [24] = system: Malme-3M; test: Cytotoxicity against human MALME-3M cells assessed as cell growth at 1 uM after 48 hrs by sulforhodamine B assay; conditions: read-out: Activity
# [25] = system: OVCAR-3; test: Cytotoxicity against human OVCAR-3 cells assessed as cell growth at 1 uM after 48 hrs by sulforhodamine B assay; conditions: OVCAR-3, 48 h, read-out: Activity
# [26] = system: MDA-MB-468; test: Cytotoxicity against human MDA-MB-468 cells assessed as cell growth at 10 uM after 48 hrs by sulforhodamine B assay; conditions: MDA-MB-468, 48 h, read-out: Activity
# [27] = system: NCI-H23; test: Cytotoxicity against human NCI-H23 cells assessed as cell growth at 1 uM after 48 hrs by sulforhodamine B assay; conditions: NCI-H23, 48 h, read-out: Activity
# [28] = system: HT-29; test: Growth inhibition of human HT-29 cells after 48 hrs by sulforhodamine B assay; conditions: HT-29, 48 h; for CC50: read-out: LC50 (the source's name); summary of the method: as §2
# [29] = system: T47D; test: Cytotoxicity against human T47D cells assessed as cell growth at 100 nM after 48 hrs by sulforhodamine B assay; conditions: read-out: Activity
Structure (SMILES),growth at 10 µM [1] [%],growth at 0.1 µM [2] [%],growth at 10 µM [3] [%],growth at 10 µM [4] [%],growth at 10 µM [5] [%],growth at 10 µM [6] [%],growth at 1 µM [7] [%],growth at 0.1 µM [8] [%],growth at 10 µM [9] [%],growth at 1 µM [10] [%],GI50 [11] [µM],LC50 (concentration giving 50% net cell kill) [11] [µM],TGI [11] [µM],GI50 [12] [µM],TGI [12] [µM],CC50 [12] [µM],growth at 10 µM [13] [%],GI50 [14] [µM],TGI [14] [µM],CC50 [14] [µM],other results
COc1cc(C)cc(-c2c(-c3ccnc(-c4ccc(C(C)=O)cc4)c3)cnn2CC#N)c1,93.2,87,103,104,10,11,-27,81,35,34,1.43,2.13,3.87,3.11,> 100,> 100,60,5.24,> 100,> 100,growth at 0.01 µM [15]: 81%; growth at 0.001 µM [16]: 96%; growth at 0.01 µM [17]: 84%; growth at 1 µM [18]: 17%; growth at 0.1 µM [19]: 63%; growth at 0.001 µM [20]: 103%; growth at 0.1 µM [21]: 83%; growth at 10 µM [22]: 21%; GI50 [23]: 4.49 µM; LC50 [23]: > 100 µM; TGI [23]: > 100 µM; growth at 1 µM [24]: 36%; growth at 1 µM [25]: -10%; growth at 10 µM [26]: -55%; growth at 1 µM [27]: 19%; GI50 [28]: 3.21 µM; TGI [28]: > 100 µM; CC50 [28]: > 100 µM; growth at 0.1 µM [29]: 87%
Cc1cc(O)cc(-c2nn(CC#N)cc2-c2ccnc(-c3ccc(Oc4ccccc4)cc3)c2)c1,77.7,99,115,61.4,-100,-52,-100,79,-95,6,1.79,8.28,3.85,2.14,5.38,18.9,-89,2.38,8.38,31.7,growth at 0.01 µM [15]: 80%; growth at 0.001 µM [16]: 96%; growth at 0.01 µM [17]: 88%; growth at 1 µM [18]: -18%; growth at 0.1 µM [19]: 89%; growth at 0.001 µM [20]: 96%; growth at 0.1 µM [21]: 86%; growth at 10 µM [22]: -86%; GI50 [23]: 1.8 µM; LC50 [23]: 9.01 µM; TGI [23]: 4.02 µM; growth at 1 µM [24]: -75%; growth at 1 µM [25]: -63%; growth at 10 µM [26]: -88%; growth at 1 µM [27]: -64%; GI50 [28]: 1.83 µM; TGI [28]: 3.84 µM; CC50 [28]: 8.06 µM; growth at 0.1 µM [29]: 84%
COc1cc(C)cc(-c2nn(CC#N)cc2-c2ccnc(-c3ccc(N(C)C)cc3)c2)c1,-8.52,8,82,2.65,-70,-10,-41,39,-8,23,0.181,7.24,0.635,0.42,5.43,> 100,-3,0.448,> 100,> 100,growth at 0.01 µM [15]: 91%; growth at 0.001 µM [16]: 97%; growth at 0.01 µM [17]: 97%; growth at 1 µM [18]: -7%; growth at 0.1 µM [19]: -25%; growth at 0.001 µM [20]: 97%; growth at 0.1 µM [21]: 16%; growth at 10 µM [22]: -23%; GI50 [23]: 0.73 µM; LC50 [23]: > 100 µM; TGI [23]: 33.1 µM; growth at 1 µM [24]: 61%; growth at 1 µM [25]: -41%; growth at 10 µM [26]: -63%; growth at 1 µM [27]: 15%; GI50 [28]: 0.481 µM; TGI [28]: 2.88 µM; CC50 [28]: 37.2 µM; growth at 0.1 µM [29]: 24%
Cc1cc(O)cc(-c2nn(CC#N)cc2-c2ccnc(-c3ccc(N(C)C)cc3)c2)c1,56.9,90,75,25.6,-97,-4,2,89,-80,11,1.63,9.94,4.02,3.41,16.6,> 100,-14,4.35,35.6,> 100,growth at 0.01 µM [15]: 81%; growth at 0.001 µM [16]: 97%; growth at 0.01 µM [17]: 91%; growth at 1 µM [18]: -49%; growth at 0.1 µM [19]: 51%; growth at 0.001 µM [20]: 100%; growth at 0.1 µM [21]: 87%; growth at 10 µM [22]: -87%; GI50 [23]: 4.28 µM; LC50 [23]: > 100 µM; TGI [23]: 30 µM; growth at 1 µM [24]: 27%; growth at 1 µM [25]: -40%; growth at 10 µM [26]: -61%; growth at 1 µM [27]: 24%; GI50 [28]: 4.65 µM; TGI [28]: 20.8 µM; CC50 [28]: 93.9 µM; growth at 0.1 µM [29]: 82%
COc1cc(C)cc(-c2nn(CC#N)cc2-c2ccc(-c3cccc(C(C)=O)c3)nc2)c1,16.9,84,60.5,17.4,-25,-14,1,84,25,22,0.275,52.3,1.49,3.52,93,> 100,-29,3.61,> 100,> 100,growth at 0.01 µM [15]: 85%; growth at 0.001 µM [16]: 96%; growth at 0.01 µM [17]: 87%; growth at 1 µM [18]: -44%; growth at 0.1 µM [19]: 11%; growth at 0.001 µM [20]: 91%; growth at 0.1 µM [21]: 88%; growth at 10 µM [22]: 6%; GI50 [23]: 6.08 µM; LC50 [23]: > 100 µM; TGI [23]: > 100 µM; growth at 1 µM [24]: 38%; growth at 1 µM [25]: -61%; growth at 10 µM [26]: -53%; growth at 1 µM [27]: 17%; GI50 [28]: 3.28 µM; TGI [28]: 18.7 µM; CC50 [28]: > 100 µM; growth at 0.1 µM [29]: 81%

# Source: ChEMBL document CHEMBL1165950, “Design and synthesis of new potent anticancer pyrazoles with high FLT3 kinase inhibitory selectivity” (Bioorg Med Chem, 2010)
